Source: ChEMBL document CHEMBL2163259, “ADME-guided design and synthesis of aryloxanyl pyrazolone derivatives to block mutant superoxide dismutase 1 (SOD1) cytotoxicity and protein aggregation: potential application for the treatment of amyotrophic lateral sclerosis” (J Med Chem, 2012)
Calls of active or inactive are those of the source. The calls are words filed in the database; no cut-off is given here.

What was measured:
[1] = target: 5-hydroxytryptamine receptor 3A (Homo sapiens) (UniProt P46098); assay: Inhibition of human 5HT3A receptor at 10 uM by radioligand displacement assay
How it was run: (§1)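 LeadProfilingScreen panel of 68 in vitro enzyme and receptor assays. Compound tested at 10 μM in duplicate.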

[2] = Half life in human microsomes at 5 uM incubated for 1 hr at 37 degC in presence of NADPH; type: ADME, Microsome; conditions: 1 h, 5 µM
[3] = target: Adenosine receptor A1 (Homo sapiens) (UniProt P30542); assay: Inhibition of human adenosine A1 receptor at 10 uM by radioligand displacement assay; how it was run: as §1
Homo sapiens [4] = organism: Homo sapiens; assay: Inhibition of human dopamine D4.2 receptor at 10 uM by radioligand displacement assay
How it was run: (§2)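 Single concentration of 10 μM, tested in duplicate as part of a contracted panel of 68 in vitro enzyme and receptor assays. The panel covers common adverse CNS, cardiovascular, pulmonary and genotoxic targets.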

Rattus norvegicus [5] = organism: Rattus norvegicus; assay: Inhibition of rat Rolipram binding site at 10 uM by radioligand displacement assay; how it was run: as §2
[6] = target: Glutamate NMDA receptor (Rattus norvegicus) (UniProt P35439+Q00959+Q00960+Q00961+Q62645+Q8VHN2+Q9R1M7); assay: Inhibition of rat NMDA receptor glutamate binding site at 10 uM by radioligand displacement assay; type: protein-complex assay; how it was run: as §2
[7] = target: Beta-2 adrenergic receptor (Homo sapiens) (UniProt P07550); assay: Inhibition of human beta2 adrenergic receptor at 10 uM by radioligand displacement assay; how it was run: as §1
[8] = Half life in Sprague-Dawley rat at 1 mg/kg, iv; type: ADME, organism-based; design: dose 1 mg/kg, route intravenous; conditions: in vivo
How it was run: (§3)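 Sprague-Dawley rats given a single 1 mg/kg bolus, intravenous or oral. Plasma PK parameters (AUC, dose-normalised AUC, half-life, clearance, Vss, Cmax, Tmax, oral bioavailability) derived from plasma levels.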

Rattus norvegicus [9] = assay: Oral bioavailability in Sprague-Dawley rat at 1 mg/kg; type: ADME, organism-based; conditions: in vivo
How it was run: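 Sprague-Dawley rats received a single bolus of 1 mg/kg, given both intravenously and orally. Plasma PK parameters, including oral bioavailability (F%), were derived from the two routes.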

[10] = target: Endothelin-1 receptor (Homo sapiens) (UniProt P25101); assay: Inhibition of human endothelin ETA at 10 uM by radioligand displacement assay; how it was run: as §2
Homo sapiens [11] = organism: Homo sapiens; assay: Inhibition of human nicotinic acetylcholine receptor bungarotoxin binding site at 10 uM by radioligand displacement assay
How it was run: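 Single concentration of 10 μM, tested in duplicate in a contract panel of 68 in vitro enzyme and receptor binding assays covering common adverse CNS, cardiovascular, pulmonary and genotoxic targets.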

[12] = Volume of distribution at steady state in Sprague-Dawley rat at 1 mg/kg, iv; type: ADME, organism-based; design: dose 1 mg/kg, route intravenous; conditions: in vivo, read-out: Vdss
How it was run: (§4)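 Sprague-Dawley rats received a single bolus of 1 mg/kg by i.v. or by oral route. Plasma PK parameters were derived from the plasma concentration profile.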

Cytochrome P450 3A4 = Cytochrome P450 3A4 (Homo sapiens, UniProt P08684); assay: Inhibition of CYP3A4 using midazolam as substrate; type: ADME
How it was run: (§5)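 Reversible inhibition of CYP isozymes in human liver microsomes, each isozyme with a single probe substrate. CYP3A4 tested with both testosterone and midazolam. IC50 determined.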

[13] = target: Muscarinic acetylcholine receptor M1 (Homo sapiens) (UniProt P11229); assay: Inhibition of human muscarinic M1 receptor at 10 uM by radioligand displacement assay; how it was run: as §2
Homo sapiens [14] = organism: Homo sapiens; assay: Inhibition of human dopamine […] receptor at 10 uM by radioligand displacement assay; how it was run: as §2
[15] = target: Androgen receptor (Rattus norvegicus) (UniProt P15207); assay: Inhibition of rat testosterone receptor at 10 uM by radioligand displacement assay; how it was run: as §2
Mus musculus [16] = organism: Mus musculus; assay: Inhibition of mouse IL-1 at 10 uM by radioligand displacement assay; how it was run: as §2
[17] = target: Delta-type opioid receptor (Homo sapiens) (UniProt P41143); assay: Inhibition of human delta-type opioid receptor at 10 uM by radioligand displacement assay; how it was run: as §1
[18] = target: Sodium-dependent dopamine transporter (Homo sapiens) (UniProt Q01959); assay: Inhibition of human dopamine transporter at 10 uM by radioligand displacement assay; how it was run: as §2
[19] = target: Cysteinyl leukotriene receptor 1 (Homo sapiens) (UniProt Q9Y271); assay: Inhibition of human cysteinyl CysLT1 receptor at 10 uM by radioligand displacement assay; how it was run: as §1
[20] = Half life in Sprague-Dawley rat at 1 mg/kg, po; type: ADME, organism-based; design: dose 1 mg/kg, route oral; conditions: in vivo; how it was run: as §3
[21] = system: Superoxide dismutase [Cu-Zn] (Homo sapiens), P00441 [G94A]; assay: Inhibition of SOD1 G93A mutant aggregation-induced cytotoxicity in human HEK293 cells by cytotoxicity protection assay; type: cell-based
Rattus norvegicus [22] = organism: Rattus norvegicus; assay: Inhibition of rat GABAA receptor muscimol site at 10 uM by radioligand displacement assay; how it was run: as §2
[23] = Tmax in Sprague-Dawley rat at 1 mg/kg, po; type: ADME, organism-based; design: dose 1 mg/kg, route oral; conditions: in vivo; how it was run: as §4
[24] = target: Muscarinic acetylcholine receptor M3 (Homo sapiens) (UniProt P20309); assay: Inhibition of human muscarinic M3 receptor at 10 uM by radioligand displacement assay; how it was run: as §2
Cytochrome P450 2C19 = Cytochrome P450 2C19 (Homo sapiens, UniProt P33261); assay: Inhibition of CYP2C19; type: ADME; how it was run: as §5
[25] = Toxicity in ip dosed wild type mouse administered twice daily; type: organism-based; conditions: in vivo
How it was run: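 Tolerability was tested in wild-type mice by i.p. injection twice daily. Each injection increased the dose one-fold, up to 75 mg/kg.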

Rattus norvegicus [26] = assay: Dose normalised AUC in Sprague-Dawley rat at 1 mg/kg, po; type: ADME, organism-based; design: dose 1 mg/kg, route oral; conditions: in vivo; how it was run: as §3
[27] = target: Pyroglutamylated RF-amide peptide receptor (Homo sapiens) (UniProt Q96P65); assay: Inhibition of human GPR103 receptor at 10 uM by radioligand displacement assay; how it was run: as §1
Mus musculus [28] = assay: Neuroprotective activity in SOD1 G93A mutant B6SJL mouse ALS model assessed as life extension administered qd starting at 6 weeks of age throughout life
[29] = target: Histamine H2 receptor (Homo sapiens) (UniProt P25021); assay: Inhibition of human histamine H2 receptor at 10 uM by radioligand displacement assay; how it was run: as §2
[30] = target: D(3) dopamine receptor (Homo sapiens) (UniProt P35462); assay: Inhibition of human dopamine D3 receptor at 10 uM by radioligand displacement assay; how it was run: as §2
[31] = target: Beta-1 adrenergic receptor (Homo sapiens) (UniProt P08588); assay: Inhibition of human beta1 adrenergic receptor at 10 uM by radioligand displacement assay; how it was run: as §1
Mus musculus [32] = organism: Mus musculus; assay: Inhibition of mouse phorbol ester site of PKC at 10 uM by radioligand displacement assay; how it was run: as §2
[33] = target: Kappa-type opioid receptor (Homo sapiens) (UniProt P41145); assay: Inhibition of human kappa-type opioid receptor at 10 uM by radioligand displacement assay; how it was run: as §2
[34] = target: Gamma-aminobutyric acid type B receptor subunit 1 (Homo sapiens) (UniProt Q9UBS5); assay: Inhibition of human GABAB1A receptor at 10 uM by radioligand displacement assay; how it was run: as §1
[35] = Efflux ratio of permeability from basolateral to apical side over apical to basolateral side in human Caco2 cells; type: ADME, cell-based; conditions: Caco-2
[36] = target: Histamine H1 receptor (Homo sapiens) (UniProt P35367); assay: Inhibition of human histamine H1 receptor at 10 uM by radioligand displacement assay; how it was run: as §2

Superoxide dismutase [Cu-Zn] (Homo sapiens), P00441 [G94A], sequence (P00441 whole entry G94A): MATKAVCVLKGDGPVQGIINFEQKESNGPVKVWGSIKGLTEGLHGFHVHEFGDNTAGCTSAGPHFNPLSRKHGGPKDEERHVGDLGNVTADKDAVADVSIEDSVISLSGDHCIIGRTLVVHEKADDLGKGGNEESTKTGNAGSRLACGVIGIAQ
Muscarinic acetylcholine receptor M3 (Homo sapiens), sequence (P20309 whole entry, looked up): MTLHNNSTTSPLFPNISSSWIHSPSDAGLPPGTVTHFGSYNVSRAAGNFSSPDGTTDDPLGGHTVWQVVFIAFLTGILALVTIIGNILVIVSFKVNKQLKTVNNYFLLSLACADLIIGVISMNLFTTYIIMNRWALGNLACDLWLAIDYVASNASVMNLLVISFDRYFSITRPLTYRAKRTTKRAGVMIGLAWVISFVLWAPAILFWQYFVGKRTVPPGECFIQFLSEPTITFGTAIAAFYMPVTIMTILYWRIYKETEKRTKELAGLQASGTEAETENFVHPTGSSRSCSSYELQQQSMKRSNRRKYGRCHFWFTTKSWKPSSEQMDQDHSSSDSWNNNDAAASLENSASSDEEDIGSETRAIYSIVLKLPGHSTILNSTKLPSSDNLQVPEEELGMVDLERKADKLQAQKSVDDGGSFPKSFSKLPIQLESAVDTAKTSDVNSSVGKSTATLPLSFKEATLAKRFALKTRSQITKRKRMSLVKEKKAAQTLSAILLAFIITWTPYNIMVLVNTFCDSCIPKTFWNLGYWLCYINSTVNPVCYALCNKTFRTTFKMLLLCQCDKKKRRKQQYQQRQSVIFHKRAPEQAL
D(3) dopamine receptor (Homo sapiens), sequence (P35462 whole entry): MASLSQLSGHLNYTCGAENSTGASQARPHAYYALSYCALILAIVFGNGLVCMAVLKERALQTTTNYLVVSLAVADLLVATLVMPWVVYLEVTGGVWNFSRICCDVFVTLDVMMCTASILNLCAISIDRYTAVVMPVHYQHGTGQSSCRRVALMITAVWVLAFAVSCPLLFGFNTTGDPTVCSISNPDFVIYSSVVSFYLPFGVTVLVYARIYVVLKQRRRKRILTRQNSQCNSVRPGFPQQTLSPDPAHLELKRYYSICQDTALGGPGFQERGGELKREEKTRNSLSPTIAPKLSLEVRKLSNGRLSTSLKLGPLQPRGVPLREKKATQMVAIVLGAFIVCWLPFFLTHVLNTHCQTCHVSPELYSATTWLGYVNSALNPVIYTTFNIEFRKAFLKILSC
Delta-type opioid receptor (Homo sapiens), sequence (P41143 whole entry): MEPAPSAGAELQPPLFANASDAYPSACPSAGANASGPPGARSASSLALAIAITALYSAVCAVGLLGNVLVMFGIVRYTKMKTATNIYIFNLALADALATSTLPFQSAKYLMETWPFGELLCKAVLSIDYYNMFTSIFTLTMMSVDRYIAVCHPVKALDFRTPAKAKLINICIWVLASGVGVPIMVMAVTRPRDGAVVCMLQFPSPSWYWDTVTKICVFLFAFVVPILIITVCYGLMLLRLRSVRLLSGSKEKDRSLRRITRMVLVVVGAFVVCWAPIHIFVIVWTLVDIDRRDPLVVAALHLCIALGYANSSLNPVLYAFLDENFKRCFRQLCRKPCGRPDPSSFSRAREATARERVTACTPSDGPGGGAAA
Endothelin-1 receptor (Homo sapiens), sequence (P25101 whole entry): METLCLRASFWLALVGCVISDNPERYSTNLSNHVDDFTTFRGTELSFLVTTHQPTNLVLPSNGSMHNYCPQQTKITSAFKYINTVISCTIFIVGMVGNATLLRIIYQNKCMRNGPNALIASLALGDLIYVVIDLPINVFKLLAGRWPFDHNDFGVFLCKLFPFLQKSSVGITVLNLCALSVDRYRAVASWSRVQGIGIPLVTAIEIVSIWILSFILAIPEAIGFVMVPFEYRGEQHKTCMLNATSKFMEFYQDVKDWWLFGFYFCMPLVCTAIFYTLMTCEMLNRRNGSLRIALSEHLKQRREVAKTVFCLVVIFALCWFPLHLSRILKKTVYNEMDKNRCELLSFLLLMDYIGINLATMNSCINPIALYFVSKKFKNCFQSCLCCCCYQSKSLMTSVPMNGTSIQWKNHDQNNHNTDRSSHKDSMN
Beta-1 adrenergic receptor (Homo sapiens), sequence (P08588 whole entry, looked up): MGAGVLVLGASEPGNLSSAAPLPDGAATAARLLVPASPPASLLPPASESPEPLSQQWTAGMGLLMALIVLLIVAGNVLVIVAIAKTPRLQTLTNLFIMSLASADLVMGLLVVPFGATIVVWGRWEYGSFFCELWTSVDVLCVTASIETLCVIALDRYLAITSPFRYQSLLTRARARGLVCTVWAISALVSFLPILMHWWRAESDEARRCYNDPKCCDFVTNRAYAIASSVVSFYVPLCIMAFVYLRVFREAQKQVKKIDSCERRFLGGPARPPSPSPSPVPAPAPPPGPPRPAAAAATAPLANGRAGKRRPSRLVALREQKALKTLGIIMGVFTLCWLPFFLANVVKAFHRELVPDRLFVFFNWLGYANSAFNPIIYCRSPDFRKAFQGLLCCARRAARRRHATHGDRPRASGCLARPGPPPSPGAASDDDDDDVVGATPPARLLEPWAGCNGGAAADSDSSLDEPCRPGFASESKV
5-hydroxytryptamine receptor 3A (Homo sapiens), sequence (P46098 whole entry): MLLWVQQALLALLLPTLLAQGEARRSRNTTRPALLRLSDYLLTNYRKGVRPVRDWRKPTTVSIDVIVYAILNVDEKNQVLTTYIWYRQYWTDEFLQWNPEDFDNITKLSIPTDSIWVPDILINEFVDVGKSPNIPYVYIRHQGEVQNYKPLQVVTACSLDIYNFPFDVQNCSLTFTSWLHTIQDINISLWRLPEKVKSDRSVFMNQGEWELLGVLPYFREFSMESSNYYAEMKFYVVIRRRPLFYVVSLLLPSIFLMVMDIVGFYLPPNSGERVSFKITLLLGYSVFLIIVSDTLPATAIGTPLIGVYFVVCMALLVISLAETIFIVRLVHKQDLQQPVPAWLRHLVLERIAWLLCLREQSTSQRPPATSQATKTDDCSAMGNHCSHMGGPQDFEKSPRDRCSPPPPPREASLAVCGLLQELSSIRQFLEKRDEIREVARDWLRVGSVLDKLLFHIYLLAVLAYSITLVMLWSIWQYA
Kappa-type opioid receptor (Homo sapiens), sequence (P41145 whole entry): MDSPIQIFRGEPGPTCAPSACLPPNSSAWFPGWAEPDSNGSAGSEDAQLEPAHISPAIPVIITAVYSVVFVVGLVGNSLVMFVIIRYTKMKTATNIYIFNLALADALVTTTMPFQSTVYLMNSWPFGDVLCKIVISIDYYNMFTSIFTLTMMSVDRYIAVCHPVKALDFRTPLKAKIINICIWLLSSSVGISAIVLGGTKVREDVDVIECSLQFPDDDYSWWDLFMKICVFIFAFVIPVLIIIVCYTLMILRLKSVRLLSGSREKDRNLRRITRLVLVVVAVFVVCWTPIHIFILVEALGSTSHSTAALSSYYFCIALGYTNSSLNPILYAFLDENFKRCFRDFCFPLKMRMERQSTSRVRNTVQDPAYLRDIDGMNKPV
Pyroglutamylated RF-amide peptide receptor (Homo sapiens), sequence (Q96P65 whole entry): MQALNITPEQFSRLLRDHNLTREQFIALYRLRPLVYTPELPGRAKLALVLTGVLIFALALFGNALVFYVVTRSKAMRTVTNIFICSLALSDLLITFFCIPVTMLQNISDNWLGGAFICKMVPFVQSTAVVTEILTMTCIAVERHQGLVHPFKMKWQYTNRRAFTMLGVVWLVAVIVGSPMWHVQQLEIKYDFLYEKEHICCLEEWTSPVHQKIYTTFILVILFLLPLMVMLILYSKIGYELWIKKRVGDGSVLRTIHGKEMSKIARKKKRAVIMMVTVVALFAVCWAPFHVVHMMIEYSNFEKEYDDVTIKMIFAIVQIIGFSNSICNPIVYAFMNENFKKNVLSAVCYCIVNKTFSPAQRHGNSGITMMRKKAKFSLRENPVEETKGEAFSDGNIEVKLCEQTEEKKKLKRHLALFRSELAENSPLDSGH
Cytochrome P450 2C19, sequence (P33261 whole entry): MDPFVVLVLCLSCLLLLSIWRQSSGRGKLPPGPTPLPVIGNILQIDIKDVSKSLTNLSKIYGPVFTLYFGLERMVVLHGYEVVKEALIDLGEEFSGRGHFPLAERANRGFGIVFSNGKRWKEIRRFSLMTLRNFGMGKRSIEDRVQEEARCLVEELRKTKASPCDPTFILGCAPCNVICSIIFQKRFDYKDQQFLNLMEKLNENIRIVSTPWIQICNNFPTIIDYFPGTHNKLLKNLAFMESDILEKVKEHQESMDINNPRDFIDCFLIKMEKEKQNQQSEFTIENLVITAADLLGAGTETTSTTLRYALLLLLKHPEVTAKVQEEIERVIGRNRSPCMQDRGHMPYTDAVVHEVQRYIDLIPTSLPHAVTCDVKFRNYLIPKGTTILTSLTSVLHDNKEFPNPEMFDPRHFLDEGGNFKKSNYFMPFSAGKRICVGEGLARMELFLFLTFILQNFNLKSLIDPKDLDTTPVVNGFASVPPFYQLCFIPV
Muscarinic acetylcholine receptor M1 (Homo sapiens), sequence (P11229 whole entry): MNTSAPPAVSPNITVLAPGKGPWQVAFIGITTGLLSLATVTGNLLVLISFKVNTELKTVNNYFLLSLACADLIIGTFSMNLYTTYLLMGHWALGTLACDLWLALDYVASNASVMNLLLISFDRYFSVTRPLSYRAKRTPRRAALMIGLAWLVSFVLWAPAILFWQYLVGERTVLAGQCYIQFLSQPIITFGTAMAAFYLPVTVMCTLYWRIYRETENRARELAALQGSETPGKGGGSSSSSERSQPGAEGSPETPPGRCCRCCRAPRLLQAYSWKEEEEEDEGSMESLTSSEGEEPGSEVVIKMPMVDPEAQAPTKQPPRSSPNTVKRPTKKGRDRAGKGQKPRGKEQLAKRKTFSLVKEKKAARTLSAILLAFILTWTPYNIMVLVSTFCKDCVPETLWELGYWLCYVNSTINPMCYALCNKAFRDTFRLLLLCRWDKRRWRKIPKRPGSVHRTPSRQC

`O=c1cc(COc2cc(Cl)cc(Cl)c2)[nH][nH]1` gave an inhibition [1] of 7%, a t1/2 [2] of 1.55 h and an inhibition [3] of 15%. For the same compound, the inhibition (Homo sapiens [4]) was -3%, the inhibition (Rattus norvegicus [5]) was -2% and the inhibition [6] was -3%. For the same compound, the inhibition [7] was -2%, the half-life [8] was 2.1 h and the F (Rattus norvegicus [9]) was 27%. The inhibition [10] was 3%, the inhibition (Homo sapiens [11]) was 6% and the Vd [12] was 5.7 L/kg. It also gave an IC50 (Cytochrome P450 3A4) of over 50 µM, an inhibition [13] of 2% and an inhibition (Homo sapiens [14]) of 14%. The inhibition [15] was 3%, the inhibition (Mus musculus [16]) was 3% and the inhibition [17] was 25%. The inhibition [18] was 11%, the inhibition [19] was 0% and the half-life [20] was 3.6 h. For the same compound, the inhibition [21] was “Active”, the inhibition (Rattus norvegicus [22]) was 1% and the Tmax [23] was 0.25 h. It also gave an inhibition [24] of -4%, an IC50 (Cytochrome P450 2C19) of 20 µM and an MTD [25] of 75 mg/kg. The AUC/dose (Rattus norvegicus [26]) was 50 ng·h/mL/mg/kg, the inhibition [27] was 3% and the Activity (Mus musculus [28]) was “Dose-dependent effect”. It also gave an inhibition [29] of 3%, an inhibition [30] of -4% and an inhibition [31] of 1%. It also gave an inhibition (Mus musculus [32]) of 1%, an inhibition [33] of -9% and an inhibition [34] of -7%. It also gave an efflux ratio [35] of 0.4 and an inhibition [36] of 1%.
